# High-throughput results from PubChem.
# Jurkat NFkB inh – lowers PMA/ionomycin-induced NF-kB signal in Jurkat cells; inhibition, % at 4 µM; PMA/ionomycin-induced NF-kB luciferase reporter, luminescence; actives 0.53% (n = 330,000); in the data active means inhibition above about 50%
# 697 NFkB inh – inhibitors of the PMA/ionomycin-induced NF-kB reporter in 697 B cells | 697 B-cell NF-kB luciferase reporter, 16 h | inhibition, % at 4 µM | actives 0.33% (n = 330,000) | AID 435022; in the data active means inhibition above about 35%
# HSF1 inhib – HSF1 inhibition | NIH3T3-HGL HSE-luciferase, MG132-induced, luminescence 8 h; active compounds read low | activity change, negative = inhibition, % at 7.5 µM (by protocol) | actives 0.77% (n = 300,000);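 active means more than half of replicate wells show activity change below -50%, luminescence cut by over half; inconclusive means some wells, but at most half, below -50%; inactive means no replicate well below -50%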;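 further: luciferase reports HSF-1 transcriptional activity via heat shock element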
# T cruzi inh – blocks replication of Trypanosoma cruzi. T. cruzi beta-gal in NIH3T3, luminescence, 90 h. inhibition, % (no concentration beside the values). actives 1.4% (n = 300,000);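 active means mean inhibition across valid replicates above about 55%, limit read from the data; inconclusive means mean below that limit but half or more replicates reach it; inactive means mean below it, under half of replicates reach it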;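 further: signal also drops with host cell toxicity which is not excluded here; higher percent means less beta-gal luminescence so fewer parasites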
#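 System: NIH/3T3 fibroblasts plus reporter T. cruzi. Medium: DMEM plus 2% FBS. Probe or stimulus: 5000 reporter trypomastigotes per well. Compound: single 50 nL compound addition per well in DMSO. Incubation: co-culture of at least 90 h after 3 h attachment. Detection: GalScreen β-gal luminescence, detergent lysis, 60 min. Evaluation: parasite load inhibition, %.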
# GPR7 antagonist – human neuropeptides B/W receptor 1 antagonism. inhibition, % at 4.4 µM. actives 1.1% (n = 290,000). GPR7-expressing cells, fluorescence antagonist assay. AID 1861; in the data active means inhibition above about 16%, passing the limit was not always enough;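 further: cells stimulated with the agonist NPW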
# Target sequence (P48145 whole entry, looked up): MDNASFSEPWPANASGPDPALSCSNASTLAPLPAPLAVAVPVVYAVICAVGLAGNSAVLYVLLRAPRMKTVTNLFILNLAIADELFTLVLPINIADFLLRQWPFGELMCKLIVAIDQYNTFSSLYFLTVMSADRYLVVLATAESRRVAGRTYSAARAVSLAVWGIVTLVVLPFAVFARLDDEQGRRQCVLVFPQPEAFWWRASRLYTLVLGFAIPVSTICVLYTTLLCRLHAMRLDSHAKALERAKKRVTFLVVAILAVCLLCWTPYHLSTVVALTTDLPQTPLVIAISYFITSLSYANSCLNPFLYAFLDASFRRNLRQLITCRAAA
# HSF-1 act – increases HSF-1 driven luciferase reporter signal; NIH3T3-HGL HSF-1 luciferase reporter, MG132, 8 h; 100% = twice DMSO control signal; activation, % at 9 µM; actives 1.7% (n = 300,000); AID 504408;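 active means mean replicate activation of at least 50% with a set share of replicates each reaching 50%; inconclusive means only one of those two conditions met; inactive means mean below 50% and too few replicates reaching it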
# Numbers stand for hits; – = inactive; ? = inconclusive; · = not tested or not shown. Rows were chosen to be rich in hits. Some 4.8% of all compounds tested hit in one or more screens of this group.
SMILES,Jurkat NFkB inh,697 NFkB inh,HSF1 inhib,T cruzi inh,GPR7 antagonist,HSF-1 act
O=C(CCc1nc(-c2ccccc2F)no1)Nc1cccnc1,–,–,–,–,–,–
CC(C)(C)c1cccc(/C=N/O)c1O,–,–,–,–,–,65.6
CCc1c(C(=O)N/N=C/c2ccc(OCc3ccc(F)cc3)c(OC)c2)nnn1-c1nonc1N,–,–,–,–,–,57
O=C1C(c2ccccc2)=[N+]([O-])c2ccccc21,–,–,–,–,·,–
C[C@@H]1COC(=O)[C@@H](Cc2ccc(F)cc2)C/C=C\C[C@H](CC(=O)N(CCO)Cc2ccccc2)C(=O)N1,–,–,·,·,·,·
Cc1noc(C)c1NC(=O)N(C)C[C@H]1Oc2ccc(NS(=O)(=O)c3cn(C)cn3)cc2C(=O)N([C@H](C)CO)C[C@@H]1C,–,–,·,·,·,·
CCN(CC)Cc1c(O)ccc2cc(-c3nc4ccccc4n3C)c(=O)oc12,–,–,–,–,–,68.4
Cc1occc1-c1nnc(SCC(=O)Nc2ccccc2)n1C,–,–,-81.8,–,–,–
Fc1cccc2sc(Nc3nnc(-c4ccccc4)o3)nc12,–,–,–,–,–,73
COCCCNC(=O)c1c[nH]c2ccc(S(=O)(=O)N3CCc4ccccc43)cc2c1=O,–,–,–,–,–,51
O=C(CCCn1cnc([N+](=O)[O-])n1)Nc1ccc(F)c(Cl)c1,–,–,–,60,–,–
O=S(=O)(c1ccc(Br)cc1)c1nc(-c2ccccc2)oc1NCCN1CCOCC1,–,–,–,–,–,–
COc1ccc(NS(=O)(=O)c2ccc3nc(COc4ccc5ccccc5c4)[nH]c3c2)cc1,–,–,-81,–,–,–
Cc1cc(OCCCCCN2CCCC2)ccc1Cl,–,–,–,67,–,–
Cc1ccc(NCC(=O)Nc2cccc(S(=O)(=O)N(C)C)c2)cc1S(=O)(=O)N1CCCCCC1,–,–,–,–,·,–
c1cncc(-c2nc(-c3ccc4c(c3)OCCO4)cs2)c1,–,–,–,–,–,64.1
CCc1ccccc1OCC(=O)Nc1cccc(S(=O)(=O)NC2=NCCC2)c1,–,–,·,·,·,·
O=C(COC(=O)Cc1ccc(Br)cc1)NC1CCCC1,–,–,·,·,·,·
Cc1cc(C(F)(F)F)nc(SCC(=O)NC2CCCCC2)n1,–,–,–,–,–,–
O=C(O)C1CCN(C(=O)CCc2ccccc2)CC1,–,–,–,–,–,–
Cc1cc(NC(=O)c2ccc(S(=O)(=O)N3CCc4ccccc43)cc2)no1,–,–,–,–,–,–
COc1ccc(N2C(=O)c3ccccc3NC2c2ccc(OC)c(Cn3cc([N+](=O)[O-])cn3)c2)cc1 (stereo not given),–,–,-68.3,–,–,–
COc1cccc(-c2cc(C(=O)N3CCN(C(c4ccccc4)c4ccccc4)CC3)no2)c1,–,–,–,68,–,–
Cc1ccc(CNC(=O)COC(=O)Cc2ccc(-c3ccccc3)cc2)cc1,–,–,–,–,–,–
Cc1ccc(S(=O)(=O)NC(=NCc2ccccc2)c2ccc(F)cc2)cc1,–,–,-76.8,–,–,–
SMILES,Jurkat NFkB inh,697 NFkB inh,HSF1 inhib,T cruzi inh,GPR7 antagonist,HSF-1 act
O=c1cc(-c2cccc(Cl)c2)oc2cccc(O)c12,–,–,–,–,·,–
CC(C)c1ccc(-n2nnnc2SCC(=O)NC2CC2)cc1,–,–,·,·,·,·
Cc1cc2c(NC(=O)CCCC(=O)O)cccc2nn1,–,–,–,–,–,–
Cc1nc(-c2cccc(NC(=O)c3ccc(Br)o3)c2)cs1,–,–,·,·,–,·
Clc1ccc2c(c1)[C@H]1OCC[C@H]1[C@@H](c1ccco1)N2,–,–,–,–,–,70
Cc1ccc(C)c(N(C(=O)CS(=O)CC(=O)Nc2ccc3c(c2)OCO3)C(C)C(=O)NC2CCCC2)c1 (stereo not given),–,–,–,–,–,–
O=C(NC(c1ccc(Cl)cc1)c1cc(Cl)c2cccnc2c1O)c1cccnc1 (stereo not given),·,·,–,58,–,–
Cc1ccccc1SCCNC(=O)CCc1ccccc1,–,–,–,–,–,–
CCCC(=O)NC(c1ccc(OC)c(OC)c1)c1cc(Cl)c2cccnc2c1O (stereo not given),–,–,–,56,–,–
COc1ccc(C)cc1N(CC(=O)N1CCCCCC1)S(=O)(=O)c1ccc(C)cc1,–,–,–,–,–,–
Cc1cccc(OCC(=O)Nc2ccc(C(=O)NCC(C)C)cc2)c1,–,–,–,–,–,–
O=C(Nc1ccc(Cl)cc1)N1CCc2ccccc2C1,–,–,–,–,–,80
O=C(CN1CCN(S(=O)(=O)c2ccccc2F)CC1)Nc1ccccc1C(=O)c1ccccc1,–,–,–,–,–,–
CNC(=O)c1nnsc1S(=O)c1ccc(Cl)cc1 (stereo not given),–,–,–,60,–,73
Cc1ccc2oc(=O)c(/C=C(\O)c3ccccc3)nc2c1,–,–,–,–,–,–
Cc1cc(C)c(OCC(=O)OC(C)C(=O)NCc2ccccc2)c(C)c1 (stereo not given),–,–,·,·,·,·
COc1ccc(CNC(=O)CN(Cc2ccccc2)C(=O)CCC(=O)Nc2nccs2)cc1,–,–,–,–,–,70.3
COc1ccc(N(CC(=O)NCCC2=CCCCC2)S(=O)(=O)c2ccccc2)cc1OC,–,–,–,59.8,–,–
N#Cc1nc(-c2ccco2)oc1N1CCN(Cc2ccccc2)CC1,–,–,-79.9,–,–,–
O=C(Nc1ccc([N+](=O)[O-])cc1)C1C(c2ccccc2)=C1c1ccccc1,–,–,–,–,–,178.3
C=CCNC(=O)C1CC(=O)N(c2ccc(OCC(=O)Nc3ccccc3)cc2)C1 (stereo not given),–,–,–,–,–,53
CN(C)CCCN(C(=O)COc1ccc(Cl)cc1)c1nc2cc3c(cc2s1)OCCO3,–,–,–,57,·,–
O=C1CC(c2ccc(Cl)c([N+](=O)[O-])c2)c2ccc3ccccc3c2N1 (stereo not given),–,–,-65,–,–,–
Cc1ccc(NC(=O)COC(=O)Cn2cnc3ccccc32)cc1S(=O)(=O)N(C)C,–,–,-83,–,–,–
O=C1CCc2cc(NS(=O)(=O)c3ccc(Br)cc3)cc3c2N1CC3,–,–,–,–,·,–
O=C(CCc1nnc2ccc(N3CCC4(CC3)OCCO4)nn12)N1CCCCC1,–,–,–,–,–,–
COc1cccc(N2CCN(c3ccc4nnc(CCC(=O)Nc5ccccn5)n4n3)CC2)c1,–,–,–,–,–,–
